Assay results reported in ChEMBL document CHEMBL1124649, “Platelet activating factor antagonists: synthesis and structure-activity studies of novel PAF analogues modified in the phosphorylcholine moiety” (J Med Chem, 1989).

Experiments:
Type in all cases: functional
Mus musculus [1] = assay: Time course of protecting effect on PAF-induced death in mice, at the dose of 1 mg/kg after 24 hr
In short: (§1)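 Conscious male ICR-Jcl mice, 5-7 weeks old. Drug dissolved in saline (0.1 mL/10 g) given into the tail vein 8 or 24 h before PAF (50 μg/kg, iv); saline-only controls. Death defined as cessation of respiration. Survival rate recorded 60 min after PAF. 16 mice per compound, 142 controls; χ2 test versus control.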

Rattus norvegicus [2] = assay: Compound was evaluated for the percent inhibition of the platelet activating factor (PAF) hypotension, after 120 min of intravenous injection of 0.1 mg/kg in rat; settings: 2 h
Rattus norvegicus [3] = assay: Compound was evaluated for the percent inhibition of the platelet activating factor (PAF) hypotension, after 60 min of intravenous injection of 0.1 mg/kg in rat; settings: 1 h
Mus musculus [4] = assay: Time course of protecting effect on PAF-induced death in mice, at the dose of 1 mg/kg after 8 hr; in short: as §1
Rattus norvegicus [5] = assay: Compound was evaluated for the percent inhibition of the platelet activating factor (PAF) hypotension, after 5 min of intravenous injection of 0.1 mg/kg in rat
Rattus norvegicus [6] = assay: Compound was evaluated for the percent inhibition of the platelet activating factor (PAF) hypotension, after 60 min of intravenous injection of 1 mg/kg in rat; settings: 1 h
Rattus norvegicus [7] = assay: Compound was evaluated for the percent inhibition of the platelet activating factor (PAF) hypotension, after 5 min of intravenous injection of 1 mg/kg in rat
Rattus norvegicus [8] = assay: Compound was evaluated for the percent inhibition of the platelet activating factor (PAF) hypotension, after 120 min of intravenous injection of 1 mg/kg in rat; settings: 2 h

Structure (SMILES)	survival at 1 mg/kg (Mus musculus [1]) [%]	inhibition in vivo at 0.1 mg/kg (Rattus norvegicus [2]) [%]	inhibition in vivo at 0.1 mg/kg (Rattus norvegicus [3]) [%]	survival at 1 mg/kg (Mus musculus [4]) [%]	inhibition in vivo at 0.1 mg/kg (Rattus norvegicus [5]) [%]	inhibition in vivo at 1 mg/kg (Rattus norvegicus [6]) [%]	inhibition in vivo at 1 mg/kg (Rattus norvegicus [7]) [%]	inhibition in vivo at 1 mg/kg (Rattus norvegicus [8]) [%]
CCCCCCCCCCCCCCCCCCNC(=O)OCC(COC(=O)N(Cc1csc[n+]1CC)C(C)=O)OC (stereo not given)	25	14	40	75	100	–	–	–
CCCCCCCCCCCCCCCCCCNC(=O)OCC(COC(=O)N(Cc1scc[n+]1CC)C(C)=O)OC (stereo not given)	–	0	3	–	100	–	–	–
CCCCCCCCCCCCCCCCCCNC(=O)OCC(COC(=O)N(Cc1cccc[n+]1C)C(C)=O)OC (stereo not given)	–	–	–	–	–	39	82	33
CCCCCCCCCCCCCCCCCCNC(=O)OCC(COC(=O)N(Cc1csc[n+]1C)C(C)=O)OC (stereo not given)	–	–	–	–	–	29	92	4
CCCCCCCCCCCCCCCCCCNC(=O)OCC(COC(=O)N(Cc1scc[n+]1C)C(C)=O)OC (stereo not given)	–	0	6	–	43	100	100	30
CCCCCCCCCCCCCCCCCCNC(=O)OCC(COC(=O)N(Cc1cccc[n+]1CCCC)C(C)=O)OC (stereo not given)	–	–	–	–	–	0	100	–
CCCCCCCCCCCCCCCCCCNC(=O)OCC(COC(=O)N(Cc1cccc[n+]1CCC)C(C)=O)OC (stereo not given)	–	–	0	–	45	–	–	–
CCCCCCCCCCCCCCCCCCNC(=O)OC[C@H](COC(=O)N(Cc1cccc[n+]1CC)C(C)=O)OC	–	20	36	–	100	–	–	–
CCCCCCCCCCCCCCCCCCNC(=O)OC[C@@H](COC(=O)N(Cc1cccc[n+]1CC)C(C)=O)OC	–	17	54	–	100	–	–	–
CCCCCCCCCCCCCCCCCCNC(=O)OCC(COC(=O)N(Cc1cccc[n+]1CC)C(C)=O)OC (stereo not given) [CV-6209]	69	34	55	100	100	–	–	–
